Experimental data as given in ChEMBL document CHEMBL4334464, “From Phenylthiazoles to Phenylpyrazoles: Broadening the Antibacterial Spectrum toward Carbapenem-Resistant Bacteria” (J Med Chem, 2019).

Key:
[1] = system: Staphylococcus aureus; test: Antibacterial activity against methicillin-resistant Staphylococcus aureus NRS123-USA400 clinical isolates assessed as ratio of MIC after and before 1 serial passages by broth microdilution assay; format: functional
Outline: (§1)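 MRSA USA400 was serially passaged over a 14-day period in the presence of each compound or control antibiotic. MIC was determined by broth microdilution after each passage. A four-fold rise in MIC was taken as a sign of resistance.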

[2] = system: Staphylococcus aureus; test: Antibacterial activity against methicillin-resistant Staphylococcus aureus NRS123-USA400 clinical isolates assessed as ratio of MIC after and before 13 serial passages by broth microdilution assay; format: functional; outline: as §1

Structure (SMILES): CO[C@H]1/C=C/O[C@@]2(C)Oc3c(C)c(O)c4c(O)c(c(/C=N/N5CCN(C)CC5)c(O)c4c3C2=O)NC(=O)/C(C)=C\C=C\[C@H](C)[C@H](O)[C@@H](C)[C@@H](O)[C@@H](C)[C@H](OC(C)=O)[C@@H]1C [RIFAMPIN]
- Ratio [1]: 7
- Ratio [2]: >500000
